For five compounds, IC50, Activity and inhibition results are on record in ChEMBL document CHEMBL1177807, “Structure-based optimization of potent PDK1 inhibitors” (Bioorg Med Chem Lett, 2010).

Experiment [1] deals with T1, 3-phosphoinositide-dependent protein kinase 1 (Homo sapiens, UniProt O15530).
T1 sequence (O15530 whole entry): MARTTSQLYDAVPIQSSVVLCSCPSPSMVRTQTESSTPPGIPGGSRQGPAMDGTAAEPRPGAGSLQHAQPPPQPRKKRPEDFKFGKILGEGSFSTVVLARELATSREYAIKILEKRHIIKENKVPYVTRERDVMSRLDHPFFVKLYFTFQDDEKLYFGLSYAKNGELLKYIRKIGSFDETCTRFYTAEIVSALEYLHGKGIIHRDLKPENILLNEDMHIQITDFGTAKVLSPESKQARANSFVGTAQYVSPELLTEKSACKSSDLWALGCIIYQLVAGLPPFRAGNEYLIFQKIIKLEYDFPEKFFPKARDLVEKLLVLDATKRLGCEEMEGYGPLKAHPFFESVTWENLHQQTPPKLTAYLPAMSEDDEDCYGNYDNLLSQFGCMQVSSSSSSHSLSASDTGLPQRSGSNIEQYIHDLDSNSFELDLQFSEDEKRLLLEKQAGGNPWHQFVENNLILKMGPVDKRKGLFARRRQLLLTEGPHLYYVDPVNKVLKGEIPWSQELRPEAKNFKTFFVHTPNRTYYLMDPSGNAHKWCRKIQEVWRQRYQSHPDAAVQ
Briefly: (§1) Inhibition of PDK1.

For experiment [2], the target named is Cyclin-dependent kinase 2 (Homo sapiens, UniProt P24941). Briefly: Inhibition of CDK2.
Experiment [3] concerns MCF7. Put plainly: Cytotoxicity against human MCF7 cells after 72 hrs by Cell titer-glo assay. Format: functional. The essentials:
(§2)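 A2780 cells were grown in RPMI-1640 and MCF7 cells in MEM, each with heat-inactivated 10% fetal calf serum. Cells were seeded at 2500–5000 cells/well, treated with compound after 24 h, and incubated 72 h at 37 °C under 5% CO₂. Lysed-well ATP content, read by thermostable firefly luciferase, measured viable cells. IC₅₀ came from percent growth versus untreated control.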

The subject of experiment [4] is A2780. Briefly: Cytotoxicity against human A2780 cells after 72 hrs by Cell titer-glo assay. Format: functional. The essentials:
as §2
A general note: Cellular ATP, detected with luciferase, serves as a proxy for viable cell number.

Experiment [5] has as its target T2, 3-phosphoinositide-dependent protein kinase 1 (Homo sapiens) (UniProt O15530).
T2 sequence (whole entry): T1 sequence (O15530 whole entry)
The experiment is described as §1.

Experiment [6] deals with T3, Aurora kinase A (Homo sapiens) (UniProt O14965).
T3 sequence (whole entry): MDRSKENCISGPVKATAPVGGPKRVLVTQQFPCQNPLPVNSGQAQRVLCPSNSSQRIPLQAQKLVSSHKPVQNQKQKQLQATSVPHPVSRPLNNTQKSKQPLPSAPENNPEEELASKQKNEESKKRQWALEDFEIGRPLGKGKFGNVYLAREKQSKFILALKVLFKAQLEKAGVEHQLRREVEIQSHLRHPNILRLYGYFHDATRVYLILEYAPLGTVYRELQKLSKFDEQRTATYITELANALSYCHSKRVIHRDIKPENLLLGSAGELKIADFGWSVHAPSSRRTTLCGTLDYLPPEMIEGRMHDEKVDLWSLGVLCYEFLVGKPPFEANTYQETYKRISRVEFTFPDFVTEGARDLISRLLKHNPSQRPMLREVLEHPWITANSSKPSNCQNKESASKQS
Briefly: Inhibition of aurora A at 40 nM.

In experiment [7] the target is Aurora kinase B (Homo sapiens) (UniProt Q96GD4). Put plainly: Inhibition of aurora B at 100 nM.
Sequence of Aurora kinase B (Homo sapiens) (Q96GD4 whole entry): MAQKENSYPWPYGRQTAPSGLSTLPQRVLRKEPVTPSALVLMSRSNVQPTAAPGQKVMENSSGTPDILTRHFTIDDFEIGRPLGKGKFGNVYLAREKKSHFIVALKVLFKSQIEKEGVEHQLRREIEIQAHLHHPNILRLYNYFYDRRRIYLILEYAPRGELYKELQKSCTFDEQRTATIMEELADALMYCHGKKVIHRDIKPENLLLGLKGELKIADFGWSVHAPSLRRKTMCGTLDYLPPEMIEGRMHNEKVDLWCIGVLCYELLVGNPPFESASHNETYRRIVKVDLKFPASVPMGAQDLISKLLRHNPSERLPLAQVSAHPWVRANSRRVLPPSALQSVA

Usually IC50 stands for the concentration at which inhibition is half-maximal. A high value points to a need for much substance.

Structures are written as SMILES. Calls of active or inactive are those of the source. No cut-off for these calls is given here.

Regarding `NC(=O)Cn1nc(C(N)=O)c2c1-c1nc(Nc3ccccc3)ncc1CC2`, the IC50 stood at 2.74 µM in experiment [1] and 0.01 µM in experiment [2]. In addition, the Activity in experiment [3] came out at 6 µM; in experiment [4], 2.71 µM.

In turn, `NC(=O)c1nn(CC2CCNCC2)c2c1CCc1cnc(Nc3ccccc3)nc1-2` registered an IC50 in experiment [2] of 0.012 µM. In addition, the Activity in experiment [3] worked out at 1.36 µM; in experiment [4], 0.51 µM.

On to `Cc1cc(CNC(=O)c2nn(C)c3c2CCc2cnc(Nc4ccc(N5CCN(C)CC5)cc4)nc2-3)ccn1`, for which the values for the IC50 in experiment [5] and in experiment [2] were 0.713 µM and 0.319 µM, respectively. In addition, the Activity was 4.91 µM in experiment [3] and 0.17 µM in experiment [4].

For the compound `Cc1cc(CNC(=O)c2nn(CCCN)c3c2CCc2cnc(Nc4cccc(CC(=O)N(C)C)c4)nc2-3)ccn1` [NERVIANO], the inhibition entry in experiment [6] and in experiment [7] was “Active” each time. For the same compound, the IC50 came out at 0.085 µM in experiment [1] and 0.5 µM in experiment [2]. Moreover, the figures for the Activity in experiment [3] and in experiment [4] were more than 10 µM and 5.9 µM, respectively.

As to `NCCCn1nc(C(N)=O)c2c1-c1nc(Nc3ccccc3)ncc1CC2`, the IC50 was found to be 0.036 µM in experiment [1] and 0.001 µM in experiment [2]. Moreover, the results for the Activity in experiment [3] and in experiment [4] were 0.14 µM and 0.12 µM, respectively.
